The results in this text go back to ChEMBL document CHEMBL1122622, “Carbocyclic analogues of xylofuranosylpurine nucleosides. Synthesis and antitumor activity” (J Med Chem, 1984).

The structures appear in SMILES notation.

Experiment [1] has as its system Mus musculus. Put plainly: Compound was evaluated for the in vivo antitumor activity against P388 leukemia cells after injecting the compound intraperitoneally at a dose of 1 mg/kg in mice. It counts as functional. The note with it: route intraperitoneal. In short, it runs like this: (§1)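 BDF1 male mice, eight per group, implanted ip with 10⁶ P388 leukemia cells. Drug given ip in 0.5 mL saline. Schedules varied between groups; the 100 mg/kg/day regimen was dosed qd 1-9.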

Experiment [2] deals with Mus musculus. The experiment can be described thus: Compound was evaluated for the in vivo antitumor activity against P388 leukemia cells after injecting the compound intraperitoneally at a dose of 2 mg/kg in mice (treatment schedule 1-9 days). It counts as functional. Conditions: route intraperitoneal. In short, it runs like this:
as §1

For experiment [3], the system named is Mus musculus. The experiment can be described thus: (§2) Compound was evaluated for the in vivo antitumor activity against P388 leukemia cells after injecting the compound intraperitoneally at a dose of 5 mg/kg in mice. The class given is functional. The note with it: route intraperitoneal. An outline of the steps: as §1
For experiment [4], the system named is Mus musculus. Put plainly: Compound was evaluated for the in vivo antitumor activity against P388 leukemia cells after injecting the compound intraperitoneally at a dose of 50 mg/kg in mice. It counts as functional. The note with it: route intraperitoneal. In short, it runs like this:
as §1

In experiment [5] the test system is Mus musculus. The description is as §2. The class given is functional. Conditions: route intraperitoneal. An outline of the steps: as §1
This is another data set of the same source.

Experiment [6] concerns Mus musculus. The experiment can be described thus: Compound was evaluated for the in vivo antitumor activity against p388 leukemia cells after injecting the compound intraperitoneally at a dose of 2 mg/kg in mice. The class given is functional. The note with it: route intraperitoneal. In short, it runs like this:
as §1

Experiment [7] deals with Mus musculus. The experiment can be described thus: Compound was evaluated for the in vivo antitumor activity against p388 leukemia cells after injecting the compound intraperitoneally at a dose of 5 mg/kg in mice. It counts as functional. Conditions: route intraperitoneal. An outline of the steps: as §1
The species named for experiment [8] is Mus musculus. The experiment can be described thus: Effective dose by 50% was evaluated. The class given is functional. An outline of the steps: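 P388 mouse lymphoid leukemia cells were grown in culture in the presence of the compound, and the concentration giving 50% effect on growth was taken as the ED₅₀.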
Experiment [9] has as its target Adenosine deaminase (Bos taurus) (UniProt P56658). The experiment can be described thus: Compound was evaluated for competitive inhibition of adenosine deaminase and expressed as Ki.

Sequence of Adenosine deaminase (Bos taurus) (P56658 whole entry, looked up): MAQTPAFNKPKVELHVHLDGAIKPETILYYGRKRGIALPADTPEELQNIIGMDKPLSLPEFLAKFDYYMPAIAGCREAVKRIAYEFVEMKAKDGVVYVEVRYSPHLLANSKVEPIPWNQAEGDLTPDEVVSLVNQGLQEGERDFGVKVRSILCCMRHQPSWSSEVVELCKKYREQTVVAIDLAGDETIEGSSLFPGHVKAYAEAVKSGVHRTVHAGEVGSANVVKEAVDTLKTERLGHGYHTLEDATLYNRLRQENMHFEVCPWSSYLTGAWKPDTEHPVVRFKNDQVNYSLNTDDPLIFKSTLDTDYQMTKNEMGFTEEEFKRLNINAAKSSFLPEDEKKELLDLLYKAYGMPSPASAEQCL

With `Nc1ncnc2c1nnn2C1CC(CO)C(O)C1O` (configuration not stated), the Survival time in the experiment on Mus musculus [1] turned out to be 13.9 days; with Mus musculus [2] it was 16.1 days; with Mus musculus [3], 18.4 days; with Mus musculus [4], 19.5 days; with Mus musculus [5], 17.9 days. Besides, the T/C is reported as 128% in the experiment on Mus musculus [1]; 226% in the experiment with Mus musculus [4]; 175% with Mus musculus [5]; 149% in the experiment with Mus musculus [6]; 173% with Mus musculus [7].

Take `Nc1ncnc2c1ncn2[C@@H]1C[C@H](CO)[C@@H](O)[C@H]1O` [ARISTEROMYCIN]: the ED50 in the experiment listed under Mus musculus [8] turned out to be 67 µM. Moreover, the affinity in experiment [9], expressed as Ki, was 9.9 µM.
